Laboratory results as given in ChEMBL document CHEMBL3259517, “Synthesis and evaluation of phosphorus containing, specific CDK9/CycT1 inhibitors” (J Med Chem, 2014).
Activity calls are given as the source filed them. The rule behind the calls is not given here.

Columns and labels:
[1] = biological target: T1, Cyclin-dependent kinase 4/cyclin D1 (Homo sapiens) (UniProt P11802+P24385); test: Inhibition of CDK4/CycD1 (unknown origin) using FAM labeled peptide as substrate at 10 uM by IMAP FAM FP assay; type: protein-complex assay
In short: (§1)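 Run by contract partners as an IMAP fluorescence polarization assay. […] Enzyme amount was set to give 50% substrate turnover. Compounds were added in DMSO, IMAP binding solution added after the kinase step, then FP read.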

[2] = biological target: T2, Cyclin-dependent kinase 2/cyclin E1 (Homo sapiens) (UniProt P24864+P24941); test: Inhibition of CDK2/CycE (unknown origin) using FAM labeled peptide as substrate at 10 uM by IMAP FAM FP assay; type: protein-complex assay; in short: as §1
[3] = biological target: CDK9/cyclin T1 (Homo sapiens, UniProt P50750); test: Inhibition of CDK9/CycT1 (unknown origin) using TAMRA-Rbtide and ATP as substrate after 1 hr; type: protein-complex assay
[4] = biological target: T3, CDK9/cyclin T1 (Homo sapiens) (UniProt O60563+P50750); test: Competitive inhibition of CDK9/CycT1 (unknown origin) using ATP as substrate; type: protein-complex assay
In short: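 Kinase inhibition measured with inhibitor held constant at 260 nM across five ATP concentrations, printed as 1.33, 4, 12 (K_mATP), 36 and 108 […]. Ki taken from measured IC50 via the Cheng−Prusoff equation, with the IC50/Ki ratio compared across ATP levels.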

[5] = test system: Human immunodeficiency virus 1; test: Antiviral activity against HIV1 HTLV-3B infected in human MT4 cells assessed as inhibition of virus proliferation by measuring host cell viability at 1250 nM relative to control; type: functional
In short: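 HIV-1 HTLV-IIIB (3400 TCID50/mL per well; titre set by virus yield assay) infected MT4 cells, 2−3 × 10⁴/well in RPMI1640 with 10% FCS, penicillin and streptomycin, cultured as for the 7-day viability assay (37 °C, 5% CO2). Test compounds were at 1250 nM and AZT control at 25 nM. Read-out was MTT (4 h, DMSO, A540), given relative to infected untreated cells (100%).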

[6] = Cytotoxicity against human MT4 cells assessed as cell viability at 2500 nM after 7 days by MTT assay relative to control; type: cell-based; conditions: read-out: Activity
In short: (§2)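 MT4 cells (2−3 × 10⁴/well) in RPMI1640 with 10% FCS, penicillin and streptomycin, exposed to compound at 2500 or 1250 nM for 7 days at 37 °C, 5% CO2. MTT added for 4 h, supernatant removed, formazan dissolved in DMSO, absorbance read at 540 nm. Viability expressed relative to untreated cells (100%).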

[7] = Cytotoxicity against human MT4 cells assessed as cell viability at 1250 nM after 7 days by MTT assay relative to control; type: cell-based; conditions: read-out: Activity; in short: as §2
[8] = biological target: T3, CDK9/cyclin T1 (Homo sapiens); test: Inhibition of CDK9/CycT1 (unknown origin) using TAMRA-Rbtide and ATP as substrate at 1 uM after 1 hr; type: protein-complex assay
[9] = biological target: T2, Cyclin-dependent kinase 2/cyclin E1 (Homo sapiens); test: Inhibition of CDK2/CycE (unknown origin) using FAM labeled peptide as substrate at 1 uM by IMAP FAM FP assay; type: protein-complex assay; in short: as §1
[10] = biological target: T1, Cyclin-dependent kinase 4/cyclin D1 (Homo sapiens); test: Inhibition of CDK4/CycD1 (unknown origin) using FAM labeled peptide as substrate at 1 uM by IMAP FAM FP assay; type: protein-complex assay; in short: as §1

CDK9/cyclin T1, sequence (O60563 whole entry): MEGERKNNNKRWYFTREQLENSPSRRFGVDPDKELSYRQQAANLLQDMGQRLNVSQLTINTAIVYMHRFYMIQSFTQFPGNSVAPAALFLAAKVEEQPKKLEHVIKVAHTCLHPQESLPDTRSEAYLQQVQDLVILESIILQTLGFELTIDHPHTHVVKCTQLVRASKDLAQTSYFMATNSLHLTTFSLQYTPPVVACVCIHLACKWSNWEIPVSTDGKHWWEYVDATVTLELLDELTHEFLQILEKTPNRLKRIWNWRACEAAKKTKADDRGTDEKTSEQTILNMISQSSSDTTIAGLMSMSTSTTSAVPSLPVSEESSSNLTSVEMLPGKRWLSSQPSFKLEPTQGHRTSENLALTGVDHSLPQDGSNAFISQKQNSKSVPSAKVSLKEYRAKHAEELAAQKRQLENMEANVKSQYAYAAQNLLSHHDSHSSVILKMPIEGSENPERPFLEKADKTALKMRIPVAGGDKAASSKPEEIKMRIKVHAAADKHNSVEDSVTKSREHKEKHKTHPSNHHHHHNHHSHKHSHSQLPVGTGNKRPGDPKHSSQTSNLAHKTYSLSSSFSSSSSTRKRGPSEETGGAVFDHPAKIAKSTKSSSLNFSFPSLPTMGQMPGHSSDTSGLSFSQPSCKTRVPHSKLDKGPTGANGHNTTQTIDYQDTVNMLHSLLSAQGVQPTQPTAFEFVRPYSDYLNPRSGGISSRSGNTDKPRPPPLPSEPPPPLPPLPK
CDK9/cyclin T1, sequence (P50750 whole entry): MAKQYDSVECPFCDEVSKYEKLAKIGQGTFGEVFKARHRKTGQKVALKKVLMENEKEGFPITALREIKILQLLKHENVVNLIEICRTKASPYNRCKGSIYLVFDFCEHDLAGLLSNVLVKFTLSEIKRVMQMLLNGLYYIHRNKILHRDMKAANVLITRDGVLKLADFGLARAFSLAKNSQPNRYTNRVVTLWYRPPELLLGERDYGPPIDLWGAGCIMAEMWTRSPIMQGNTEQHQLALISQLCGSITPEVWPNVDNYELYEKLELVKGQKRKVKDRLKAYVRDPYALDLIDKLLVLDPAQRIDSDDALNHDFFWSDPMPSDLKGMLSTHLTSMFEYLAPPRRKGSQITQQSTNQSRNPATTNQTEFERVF

Compound	inhibition [1]	inhibition [2]	IC50 [3]	also measured
CCOP(=O)(OCC)C(O)c1ccc(Nc2cc(-c3ccccc3OC)ncn2)cc1 (configuration not stated)	68%	94%	0.51 µM	–
COc1ccccc1-c1cc(Nc2cccc(P(=O)(O)O)c2)ncn1	40%	56%	0.429 µM	competitive inhibition (qualitative) [4]: Active; Host cell viability relative to infected untreated cells [5]: 130%; viability at 168 h, 2.5 µM [6]: 90%; viability at 168 h, 1.25 µM [7]: 90%
CCOP(=O)(OCC)c1ccc(Nc2cc(-c3ccccc3OC)ncn2)cc1	22%	69%	1.02 µM	–
CN1CC[C@H](c2c(O)cc(O)c3c(=O)cc(-c4ccccc4Cl)oc23)[C@H](O)C1	84%	99%	–	–
CCOP(=O)(OCC)c1ccc(Nc2cc(-c3cccc(N)c3)ncn2)cc1	35%	18%	> 10 µM	–
CCP(=O)(O)Cc1cccc(Nc2cc(-c3ccccc3OCc3ccccc3)ncn2)c1	–	–	0.163 µM	Host cell viability relative to infected untreated cells [5]: 124%; viability at 168 h, 2.5 µM [6]: 104%; viability at 168 h, 1.25 µM [7]: 110%
CCOP(=O)(CC)Cc1cccc(Nc2cc(-c3cccc(N)c3)ncn2)c1 (configuration not stated)	–	–	0.327 µM	inhibition [8]: 96%; inhibition [9]: 18%; inhibition [10]: 22%
CCOP(=O)(Cc1ccc(Nc2cc(-c3ccccc3OC)ncn2)cc1)OCC	51%	77%	0.49 µM	–
CCOP(=O)(CC)Cc1cccc(Nc2cc(-c3ccccc3OCc3ccccc3)ncn2)c1 (configuration not stated)	–	–	0.212 µM	Host cell viability relative to infected untreated cells [5]: 135%; viability at 168 h, 2.5 µM [6]: 94%; viability at 168 h, 1.25 µM [7]: 98%
CCOP(=O)(Cc1cccc(Nc2cc(-c3cccc(N)c3)ncn2)c1)OCC	–	–	0.332 µM	Host cell viability relative to infected untreated cells [5]: 96%
CCCP(=O)(Cc1cccc(Nc2cc(-c3ccccc3OCC)ncn2)c1)OCC (configuration not stated)	–	–	0.254 µM	competitive inhibition (qualitative) [4]: Active
CCCP(=O)(Cc1cccc(Nc2cc(-c3ccccc3OCc3ccccc3)ncn2)c1)OCC (configuration not stated)	–	–	0.143 µM	Host cell viability relative to infected untreated cells [5]: 148%; viability at 168 h, 2.5 µM [6]: 93%; viability at 168 h, 1.25 µM [7]: 86%
CCOP(=O)(Oc1cc(Nc2cc(-c3ccccc3OC)ncn2)ccc1C)c1ccccc1 (configuration not stated)	19%	8%	4.14 µM	–
CCCOc1ccccc1-c1cc(Nc2cccc(CP(=O)(CCC)OCC)c2)ncn1 (configuration not stated)	–	–	0.248 µM	competitive inhibition (qualitative) [4]: Active
CCOP(=O)(Cc1cccc(Nc2cc(-c3ccccc3OC)ncn2)c1)OCC	–	–	0.333 µM	viability at 168 h, 2.5 µM [6]: 100%; viability at 168 h, 1.25 µM [7]: 91%
CCOP(=O)(CC)Cc1cc(Nc2cc(-c3cccc(N)c3)ncn2)ccc1C (configuration not stated)	–	–	0.346 µM	–

Compound	inhibition [1]	inhibition [2]	IC50 [3]	also measured
CCOP(=O)(Cc1ccc(Nc2cc(-c3cccc(N)c3)ncn2)cc1)OCC	30%	14%	3.11 µM	–
CCOP(=O)(CC)c1cccc(Nc2cc(-c3ccccc3OC)ncn2)c1 (configuration not stated)	–	–	0.842 µM	–
CCCP(=O)(Cc1cccc(Nc2cc(-c3ccccc3Oc3ccccc3)ncn2)c1)OCC (configuration not stated)	–	–	0.601 µM	–
CCCP(=O)(OCC)c1ccc(Nc2cc(-c3ccccc3OC)ncn2)cc1 (configuration not stated)	–	–	1.15 µM	–
Nc1cccc(-c2cc(Nc3ccc(P(=O)(O)O)cc3)ncn2)c1	67%	98%	3.32 µM	–
CCOP(=O)(Cc1cccc(Nc2cc(-c3cccc([N+](=O)[O-])c3)ncn2)c1)c1ccccc1 (configuration not stated)	–	–	> 10 µM	–
CCOP(=O)(CC)Cc1cccc(Nc2cc(-c3cccc([N+](=O)[O-])c3)ncn2)c1 (configuration not stated)	–	–	6.43 µM	–
CCOP(=O)(Cc1ccc(Nc2cc(-c3cccc([N+](=O)[O-])c3)ncn2)cc1)OCC	–	–	> 10 µM	–
CCOP(=O)(Nc1cc(Nc2cc(-c3ccccc3OC)ncn2)ccc1C)c1ccccc1 (configuration not stated)	18%	19%	5.24 µM	–
CCOP(=O)(CC)Cc1ccc(Nc2cc(-c3ccccc3OC)ncn2)cc1 (configuration not stated)	–	–	0.743 µM	–
CCCP(=O)(O)Cc1cccc(Nc2cc(-c3ccccc3OC)ncn2)c1	–	–	0.261 µM	competitive inhibition (qualitative) [4]: Active
CCOP(=O)(OCC)C(O)c1cccc(Nc2cc(-c3cccc(N)c3)ncn2)c1 (configuration not stated)	–	–	1.4 µM	–
CCOP(=O)(Cc1cccc(Nc2cc(-c3cccc([N+](=O)[O-])c3)ncn2)c1)OCC	–	–	9.87 µM	–
CCCP(=O)(Cc1cccc(Nc2cc(-c3cccc(OC)c3OC)ncn2)c1)OCC (configuration not stated)	–	–	2.39 µM	–
CCCP(=O)(OCC)c1ccc(Nc2cc(-c3cccc(N)c3)ncn2)cc1 (configuration not stated)	–	–	> 10 µM	–
